Compound activity (PubChem BioAssay)
In the library only some 1.5% were active in any assay of this set; here they are far more common.
DAGLB inhibitor – blocks human DAGLB lipase activity | 0.059% of 340,000 active | AID 504411 | inhibition, % at 5.17 µM | Q8NCG7 | HEK293T DAGLB membrane lysate, EnzChek fluorogenic substrate; in the data active = inhibition above about 34%;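 note: 0% = enzyme with vehicle and 100% = wells lacking enzyme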
mABHD4 FP – inhibitors of mouse ABHD4. AID 720543. purified mABHD4, FP-Rh probe fluorescence polarization. Q8VD66. 0.54% of 370,000 active. inhibition, % at 8.92 µM;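 active = inhibition exceeding the mean over every tested compound plus 3 SD, cut at about 30% in these data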;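 note: 0% = plate median of compound wells and 100% = S159A mutant with DMSO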
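Material: mouse ABHD4 enzyme, wild type; Benchmarks: S159A mutant high control, sample median low control; Buffer or medium: HEPES pH 7.0, NaCl, Pluronic buffer; Signal: fluorescence polarization; Read-out: percent inhibition of probe binding, normalized to plate controls; Timing: pre-incubation 45 min, probe exposure 60 min, at 25 °C; Dosing: 8.92 µM, single dose.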
HTRA1 inh – HTRA1 (human) protease inhibition; inhibition, % at 5.96 µM; 0.5% of 340,000 active; AID 504803; Q92743; recombinant HTRA1, FP-rhodamine activity-based probe, fluorescence polarization; in the data active = inhibition above about 36%;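 note: 0% = enzyme with DMSO and 100% = wells lacking enzyme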
Target sequence (Q92743 whole entry, looked up): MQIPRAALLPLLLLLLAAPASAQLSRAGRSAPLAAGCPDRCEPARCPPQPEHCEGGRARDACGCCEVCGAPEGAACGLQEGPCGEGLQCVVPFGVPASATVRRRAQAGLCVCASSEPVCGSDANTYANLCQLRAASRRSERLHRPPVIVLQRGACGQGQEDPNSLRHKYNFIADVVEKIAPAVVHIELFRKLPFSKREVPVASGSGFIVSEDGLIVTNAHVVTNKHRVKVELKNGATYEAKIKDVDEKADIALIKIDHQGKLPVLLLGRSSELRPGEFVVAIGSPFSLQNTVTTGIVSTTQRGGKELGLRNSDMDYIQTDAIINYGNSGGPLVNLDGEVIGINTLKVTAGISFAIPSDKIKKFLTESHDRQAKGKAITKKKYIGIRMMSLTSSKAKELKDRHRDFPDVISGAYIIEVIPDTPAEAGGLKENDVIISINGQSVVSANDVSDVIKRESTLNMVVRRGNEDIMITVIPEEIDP
TCR-CD3 inh – blocks the human TCR-CD3 interaction; TAMRA-labeled TCR probe fluorescence, biochemical; inhibition, % at 9.4 µM; 0.37% of 360,000 active; AID 651800; in the data active = inhibition above about 19%;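 note: recombinant mutant TCR 2C K166C tagged with TAMRA read by polarization; 0% = receptor in buffer alone and 100% = receptor with positive control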
SIAE inh – inhibitors of human sialic acid acetylesterase SIAE. Q9HAT2. SIAE FP-Rh probe binding, fluorescence polarization. inhibition, % at 9.66 µM. 0.69% of 370,000 active;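 active = inhibition above a cutoff: mean of compounds within the control limits plus 3 SD of those, cut at about 17% in these data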;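 note: 0% = plate median of compound wells and 100% = probe without SIAE protein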
SIAE confirm – human SIAE inhibition, confirmation. shares compounds with SIAE inh. SIAE FP-Rh activity-based probe, fluorescence polarization. inhibition, % at 9.66 µM. 13% of 2,300 active;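 active = mean inhibition of the replicates above the hit cutoff set in the primary screen, cut at about 17% in these data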;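 note: 0% = SIAE with DMSO and probe and 100% = probe without SIAE; inhibitors lower polarization as more probe stays unbound to SIAE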
The depositor's hits bear a star; nt = no result given.

SMILES	DAGLB inhibitor	mABHD4 FP	HTRA1 inh	TCR-CD3 inh	SIAE inh	SIAE confirm
CCOc1ccc(CNc2ccc3c(c2)ncn3C(C)(C)C)cc1	-2	0	4	9	22*	-2
COCc1nnc(NC(=O)C23CC4CC(CC(C4)C2)C3)s1	0	-8	-4	-4	18*	4
Cc1ccccc1-c1nn(-c2ccc(F)cc2F)cc1CNCCCN(C)C	0	2	4	12	18*	7
CCC/C(=N/NC(=O)c1ccccc1Cl)c1ccccc1	2	1	-2	3	17*	0
N#Cc1ccc(Cn2ccc3ccc(-c4ccc5ccn(Cc6ccccc6)c5c4)cc32)cc1	nt	9	nt	nt	-5	nt
O=C(Cn1cnc2c(oc3ccccc32)c1=O)c1ccccc1	1	-1	4	6	18*	-3
Cc1n[nH]c(=S)n(/N=C/c2cccs2)c1=O	1	1	2	-4	19*	-2
COC(=O)[C@]12C[C@H](CC(=O)NCC34CC5CC(CC(C5)C3)C4)C(=O)N(Cc3ccc(Cl)cc3Cl)C1=C[C@H](C1CCCC1)O[C@@H]2C	nt	-7	nt	nt	-8	nt
COc1cc(/C=C(/C#N)c2ccc(C)cc2)ccc1Oc1ccc([N+](=O)[O-])cn1	-1	-12	3	2	35*	-2
COc1ccc2c(c1)c(C)cc[n+]2Cc1ccccc1	-1	2	7	2	6	nt
COc1ccc(NC(=O)c2coc(C)c2)cc1	-1	3	-2	-2	19*	-1
Cc1cc(C)nc(SCC(=O)NN=Cc2ccc(C)o2)n1	0	8	0	-6	18*	6
NC(=S)Nc1ccc(F)cc1F	0	3	2	4	22*	2
COc1ccc(NC(=O)CSc2nnc(Cn3cnc4ccccc43)o2)cc1	-4	-2	8	-4	18*	0
COC(=O)N/N=C/c1cccc([N+](=O)[O-])c1	1	2	1	3	9	nt
COc1ccc(N=C2SC(C(=O)O)CC(=O)N2C)cc1 (configuration not stated)	5	6	6	5	25*	-3
O=C(N[C@@H](Cc1cccnc1)C(=O)N1CCC[C@H]1C(=O)NC1CCCC1)C1CCCC1	nt	-2	nt	-2	6	nt
COC(=O)[C@]12C[C@H](CC(=O)NCCCN3CCCC3=O)C(=O)N(Cc3ccccc3)C1=C[C@H](C(C)C)O[C@@H]2C1CC1	nt	3	nt	7	20*	-3
COc1cccc2c1O/C(=N\O)C(C(=O)Nc1ccc(C)cc1)C2 (configuration not stated)	-6	-6	2	4	21*	5
COc1ccc(OC)c(S(=O)(=O)NCC(c2ccco2)N2CCc3ccccc32)c1 (configuration not stated)	1	1	0	7	18*	6
CCCCCCCCN1C(=O)[C@@H](CC(=O)NCc2cccc(C(F)(F)F)c2)C[C@@]2(C(=O)OC)C1=C[C@H](C1CCCC1)O[C@@H]2C	nt	0	nt	-2	1	nt
O=S1(=O)c2cc(Cl)ccc2N2CC[C@H](C2)N1Cc1ccc(Cl)c(Cl)c1	nt	4	nt	4	1	nt
O=C(O)/C=C1\CCCc2ccccc2C1O (configuration not stated)	4	0	3	-2	-4	nt
COc1cccc(CNC(=O)C2CCCN(c3ncccn3)C2)c1OC (configuration not stated)	nt	2	nt	nt	-4	nt
CCCCNC(=O)CCC(=O)Nc1ccc2nc(N3CCOCC3)cc(C)c2c1	0	-1	-5	-3	24*	-1
Cc1ccccc1OCc1nc(-c2ccc(NC(=O)c3ccco3)cc2)no1	-4	-32	-48	-6	-17	nt
COCCN1C(=O)[C@H]2C[C@@]13O[C@H](c1ccc(C(F)(F)F)cc1)N=C3C[C@H](c1ccccc1)[C@H]2C	nt	1	nt	1	-3	nt
COC(=O)C1=C(C)N(Cc2cccc(C(F)(F)F)c2)C(=NCc2ccc(C(F)(F)F)cc2)NC1c1ccc(C(F)(F)F)cc1 (configuration not stated)	nt	19	nt	8	-24	nt
